In the assay the test system is OPM-2 cells. Kind of assay: Apoptosis and necroptosis inhibition assays. It is filed as cell-based, human. An outline of the steps:
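OPM-2 cells at 250,000 cells/mL pre-incubated 1 h at 37°C in medium containing pan-caspase inhibitor Z-VAD-FMK, necroptosis inhibitor necrostatin-1s, or DMSO. Washed (PBS for Z-VAD-FMK arm), then cultured 72 h with test compound or DMSO. Viability by Zombie-aqua staining and flow cytometry. Z-VAD-FMK arm: mean ± SD of 3 independent experiments.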

Residues, ends and D or L forms follow the SMILES beside them. *: point of attachment. Cbz = O=C(OCc1ccccc1)*; CH2F = FC*

As for `COC(=O)C[C@H](NC(=O)[C@H](C)NC(=O)[C@@H](NC(=O)OCc1ccccc1)C(C)C)C(=O)CF` [Z-VAD-FMK] (Cbz-Val-Ala-Asp(OMe)-CH2F), where the note is “100 mM Z-VAD-FMK 1 h, then 1 mM OSU-13 72 h”, the “decrease of OSU-13-mediated cell death by pretreatment” value was determined as 20±6.7%.
Take `CN1C(=O)NC(Cc2c[nH]c3c(Cl)cccc23)C1=O` (centres unmarked) [Necrostatin-1s]: the “effect of pretreatment on OSU-13-mediated cell death” value (100 μM necrostatin-1s 1 h, then 1 μM OSU-13 72 h) is “no measurable effect”.

The values are drawn from publication PMC10828771 (Haematologica, 2023).
